According to ChEMBL document CHEMBL3044709, “Antimicrobial furostanol saponins from the seeds of Capsicum annuum L. var. acuminatum” (2002):
In brackets after ≈: the same amount, converted by molar mass.

What was measured:
Type in all cases: functional
Staphylococcus aureus = assay: Antimicrobial activity against Staphylococcus aureus subsp. aureus DSM 346 after 48 hr by agar dilution method; conditions: DSM 346, 48 h
Summary of the method: (§1)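 Agar dilution on standard plate count agar: 0.5 mL of a 2-fold serial dilution of sample mixed into 9.5 mL medium, poured into Petri dishes, organism streaked on the surface. Incubated at 28 °C (36 and 48 h). MIC is the lowest tested concentration with no visible growth.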

[1] = test system: Lacticaseibacillus rhamnosus; assay: Antimicrobial activity against Lactobacillus rhamnosus DSM 20021 after 48 hr by agar dilution method; conditions: DSM 20021, 48 h; summary of the method: as §1
[2] = test system: Hanseniaspora guilliermondii; assay: Antimicrobial activity against Hanseniaspora guilliermondii CBS 465 after 48 hr by agar dilution method; conditions: CBS 465, 48 h
Summary of the method: (§2)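 Yeast peptone dextrose agar plates, each holding a 2-fold serial dilution of sample (0.5 mL into 9.5 mL medium). Yeast streaked onto the plates and incubated at 28 °C, read at 36 and 48 h. MIC is the lowest concentration tested showing no growth.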

Trichoderma viride = assay: Antimicrobial activity against Hypocrea rufa ATCC 28020 after 48 hr by agar dilution method; conditions: ATCC 28020, 48 h
Summary of the method: (§3)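 Fungi tested by agar dilution in malt agar. Serial 2-fold sample dilutions (0.5 mL) were mixed with 9.5 mL medium and plated, then streaked with the organism. Incubation at 28 °C for 36 and 48 h. MIC is the lowest tested concentration without growth.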

Pseudomonas aeruginosa = assay: Antimicrobial activity against Pseudomonas aeruginosa DSM 1117 after 48 hr by agar dilution method; conditions: DSM 1117, 48 h; summary of the method: as §1
Saccharomyces cerevisiae [3] = assay: Antimicrobial activity against Saccharomyces cerevisiae Diproval 404 after 48 hr by agar dilution method; conditions: Diproval 404, 48 h; summary of the method: as §2
[4] = test system: Limosilactobacillus fermentum; assay: Antimicrobial activity against Lactobacillus fermentum DSM 20052 after 48 hr by agar dilution method; conditions: DSM 20052, 48 h; summary of the method: as §1
Enterococcus faecalis = assay: Antimicrobial activity against Enterococcus faecalis DSM 2570 after 48 hr by agar dilution method; conditions: DSM 2570, 48 h; summary of the method: as §1
Bacillus licheniformis = assay: Antimicrobial activity against Bacillus licheniformis DSM 13=ATCC 14580 after 48 hr by agar dilution method; conditions: DSM 13 = ATCC 14580, 48 h; summary of the method: as §1
Aspergillus fumigatus = assay: Antimicrobial activity against Aspergillus fumigatus ATCC 1028 after 48 hr by agar dilution method; conditions: ATCC 1028, 48 h; summary of the method: as §3
Aspergillus flavus = assay: Antimicrobial activity against Aspergillus flavus ATCC 11655 after 48 hr by agar dilution method; conditions: ATCC 11655, 48 h; summary of the method: as §3
Aspergillus niger = assay: Antimicrobial activity against Aspergillus niger ATCC 1040 after 48 hr by agar dilution method; conditions: ATCC 1040, 48 h; summary of the method: as §3
Rhizopus arrhizus = assay: Antimicrobial activity against Rhizopus oryzae ATCC 56536 after 48 hr by agar dilution method; conditions: ATCC 56536, 48 h; summary of the method: as §3
Hanseniaspora osmophila = assay: Antimicrobial activity against Hanseniaspora osmophila CBS 313 after 48 hr by agar dilution method; conditions: CBS 313, 48 h; summary of the method: as §2
[5] = test system: Staphylococcus epidermidis; assay: Antimicrobial activity against Staphylococcus epidermidis DSM 1798 after 48 hr by agar dilution method; conditions: DSM 1798, 48 h; summary of the method: as §1
Saccharomyces cerevisiae [6] = assay: Antimicrobial activity against Saccharomyces cerevisiae Diproval 7070 after 48 hr by agar dilution method; conditions: Diproval 7070, 48 h; summary of the method: as §2
Escherichia coli [7] = assay: Antimicrobial activity against Escherichia coli ATCC 35346 after 48 hr by agar dilution method; conditions: ATCC 35346, 48 h; summary of the method: as §1
Candida albicans = assay: Antimicrobial activity against Candida albicans CBS 562 after 48 hr by agar dilution method; conditions: CBS 562, 48 h; summary of the method: as §2
Escherichia coli [8] = assay: Antimicrobial activity against Escherichia coli DSM 682 after 48 hr by agar dilution method; conditions: DSM 682, 48 h; summary of the method: as §1
Hanseniaspora uvarum [9] = assay: Antimicrobial activity against Hanseniaspora uvarum CBS 314 after 48 hr by agar dilution method; conditions: CBS 314, 48 h; summary of the method: as §2
Stutzerimonas stutzeri = assay: Antimicrobial activity against Pseudomonas stutzeri ATCC 962 after 48 hr by agar dilution method; conditions: ATCC 962, 48 h; summary of the method: as §1
Bacillus cereus = assay: Antimicrobial activity against Bacillus cereus DSM 345 after 48 hr by agar dilution method; conditions: DSM 345, 48 h; summary of the method: as §1
[10] = test system: Schizosaccharomyces pombe; assay: Antimicrobial activity against Schizosaccharomyces pombe Diproval 106 after 48 hr by agar dilution method; conditions: Diproval 106, 48 h; summary of the method: as §2
Saccharomyces cerevisiae [11] = assay: Antimicrobial activity against Saccharomyces cerevisiae Diproval 9109 after 48 hr by agar dilution method; conditions: Diproval 9109, 48 h; summary of the method: as §2
Saccharomyces cerevisiae [12] = assay: Antimicrobial activity against Saccharomyces cerevisiae Diproval 2439 after 48 hr by agar dilution method; conditions: Diproval 2439, 48 h; summary of the method: as §2
Saccharomyces cerevisiae [13] = assay: Antimicrobial activity against Saccharomyces cerevisiae Diproval 6073 after 48 hr by agar dilution method; conditions: Diproval 6073, 48 h; summary of the method: as §2
Micrococcus luteus = assay: Antimicrobial activity against Micrococcus luteus DSM 348 after 48 hr by agar dilution method; conditions: DSM 348, 48 h; summary of the method: as §1
Bacillus subtilis = assay: Antimicrobial activity against Bacillus subtilis DSM 345 after 48 hr by agar dilution method; conditions: DSM 345, 48 h; summary of the method: as §1
Saccharomycodes ludwigii = assay: Antimicrobial activity against Saccharomycodes ludwigii Diproval 120 after 48 hr by agar dilution method; conditions: Diproval 120, 48 h; summary of the method: as §2
Lacticaseibacillus casei = assay: Antimicrobial activity against Lactobacillus casei DSM 20011 after 48 hr by agar dilution method; conditions: DSM 20011, 48 h; summary of the method: as §1
[14] = test system: Lactiplantibacillus plantarum; assay: Antimicrobial activity against Lactobacillus plantarum DSM 20174 after 48 hr by agar dilution method; conditions: DSM 20174, 48 h; summary of the method: as §1
Hanseniaspora uvarum [15] = assay: Antimicrobial activity against Hanseniaspora uvarum AP23 after 48 hr by agar dilution method; conditions: Distaam AP23, 48 h; summary of the method: as §2
Hanseniaspora vineae = assay: Antimicrobial activity against Hanseniaspora vineae CBS 2171 after 48 hr by agar dilution method; conditions: CBS 2171, 48 h; summary of the method: as §2
Saccharomyces cerevisiae [16] = assay: Antimicrobial activity against Saccharomyces cerevisiae Diproval 8167 after 48 hr by agar dilution method; conditions: Diproval 8167, 48 h; summary of the method: as §2
Setophoma terrestris = assay: Antimicrobial activity against Setophoma terrestris ATCC 11321 after 48 hr by agar dilution method; conditions: ATCC 11321, 48 h; summary of the method: as §3
Penicillium expansum = assay: Antimicrobial activity against Penicillium expansum ATCC 7861 after 48 hr by agar dilution method; conditions: ATCC 7861, 48 h; summary of the method: as §3

## COC1(CC[C@@H](C)CO[C@@H]2O[C@H](CO)[C@@H](O)[C@H](O)[C@H]2O)O[C@H]2C[C@H]3[C@@H]4CC[C@H]5C[C@@H](O[C@@H]6O[C@H](CO)[C@H](O[C@@H]7O[C@H](CO)[C@@H](O)[C@H](O[C@@H]8O[C@H](CO)[C@@H](O)[C@H](O)[C@H]8O)[C@H]7O[C@@H]7O[C@H](CO)[C@@H](O)[C@H](O[C@@H]8O[C@H](CO)[C@@H](O)[C@H](O)[C@H]8O)[C@H]7O)[C@H](O)[C@H]6O)CC[C@]5(C)[C@H]4CC[C@]3(C)[C@H]2[C@@H]1C (some centres not stated) [22-O-METHYLCAPSICOSIDE G]
Staphylococcus aureus
  MIC: > 1000 µg/mL
[1]
  MIC: 1000 µg/mL (≈ 703 µM)
[2]
  MIC: 12.5 µg/mL (≈ 8.79 µM)
Trichoderma viride
  MIC: 250 µg/mL (≈ 176 µM)
Pseudomonas aeruginosa
  MIC: > 1000 µg/mL
Saccharomyces cerevisiae [3]
  MIC: 25 µg/mL (≈ 17.6 µM)
[4]
  MIC: 1000 µg/mL (≈ 703 µM)
Enterococcus faecalis
  MIC: > 1000 µg/mL
Bacillus licheniformis
  MIC: > 1000 µg/mL
Aspergillus fumigatus
  MIC: > 1000 µg/mL
Aspergillus flavus
  MIC: > 1000 µg/mL
Aspergillus niger
  MIC: > 1000 µg/mL
Rhizopus arrhizus
  MIC: 125 µg/mL (≈ 87.9 µM)
Hanseniaspora osmophila
  MIC: 25 µg/mL (≈ 17.6 µM)
[5]
  MIC: > 1000 µg/mL
Saccharomyces cerevisiae [6]
  MIC: 25 µg/mL (≈ 17.6 µM)
Escherichia coli [7]
  MIC: 1000 µg/mL (≈ 703 µM)
Candida albicans
  MIC: 25 µg/mL (≈ 17.6 µM)
Escherichia coli [8]
  MIC: 1000 µg/mL (≈ 703 µM)
Hanseniaspora uvarum [9]
  MIC: 12.5 µg/mL (≈ 8.79 µM)
Stutzerimonas stutzeri
  MIC: > 1000 µg/mL
Bacillus cereus
  MIC: 1000 µg/mL (≈ 703 µM)
[10]
  MIC: 25 µg/mL (≈ 17.6 µM)
Saccharomyces cerevisiae [11]
  MIC: 25 µg/mL (≈ 17.6 µM)
Saccharomyces cerevisiae [12]
  MIC: 25 µg/mL (≈ 17.6 µM)
Saccharomyces cerevisiae [13]
  MIC: 25 µg/mL (≈ 17.6 µM)
Micrococcus luteus
  MIC: > 1000 µg/mL
Bacillus subtilis
  MIC: > 1000 µg/mL
Saccharomycodes ludwigii
  MIC: 12.5 µg/mL (≈ 8.79 µM)
Lacticaseibacillus casei
  MIC: 1000 µg/mL (≈ 703 µM)
[14]
  MIC: 1000 µg/mL (≈ 703 µM)
Hanseniaspora uvarum [15]
  MIC: 12.5 µg/mL (≈ 8.79 µM)
Hanseniaspora vineae
  MIC: 12.5 µg/mL (≈ 8.79 µM)
Saccharomyces cerevisiae [16]
  MIC: 25 µg/mL (≈ 17.6 µM)
Setophoma terrestris
  MIC: 250 µg/mL (≈ 176 µM)
Penicillium expansum
  MIC: 500 µg/mL (≈ 352 µM)

## COC1(CC[C@@H](C)CO[C@@H]2O[C@H](CO)[C@@H](O)[C@H](O)[C@H]2O)O[C@H]2C[C@H]3[C@@H]4CC[C@H]5C[C@@H](O[C@@H]6O[C@H](CO)[C@H](O[C@@H]7O[C@H](CO)[C@@H](O)[C@H](O[C@@H]8O[C@H](CO)[C@@H](O)[C@H](O)[C@H]8O)[C@H]7O[C@@H]7O[C@H](CO)[C@@H](O)[C@H](O[C@@H]8O[C@H](CO)[C@@H](O)[C@H](O)[C@H]8O)[C@H]7O)[C@H](O)[C@H]6O)[C@H](O)C[C@]5(C)[C@H]4CC[C@]3(C)[C@H]2[C@@H]1C (some centres not stated) [O-METHYLCAPSICOSIDE A]
Staphylococcus aureus
  MIC: > 1000 µg/mL
[1]
  MIC: 1000 µg/mL (≈ 696 µM)
[2]
  MIC: 25 µg/mL (≈ 17.4 µM)
Trichoderma viride
  MIC: 250 µg/mL (≈ 174 µM)
Pseudomonas aeruginosa
  MIC: > 1000 µg/mL
Saccharomyces cerevisiae [3]
  MIC: 50 µg/mL (≈ 34.8 µM)
[4]
  MIC: 1000 µg/mL (≈ 696 µM)
Enterococcus faecalis
  MIC: > 1000 µg/mL
Bacillus licheniformis
  MIC: > 1000 µg/mL
Aspergillus fumigatus
  MIC: > 1000 µg/mL
Aspergillus flavus
  MIC: > 1000 µg/mL
Aspergillus niger
  MIC: > 1000 µg/mL
Rhizopus arrhizus
  MIC: 125 µg/mL (≈ 87 µM)
Hanseniaspora osmophila
  MIC: 50 µg/mL (≈ 34.8 µM)
[5]
  MIC: > 1000 µg/mL
Saccharomyces cerevisiae [6]
  MIC: 50 µg/mL (≈ 34.8 µM)
Escherichia coli [7]
  MIC: 1000 µg/mL (≈ 696 µM)
Candida albicans
  MIC: 50 µg/mL (≈ 34.8 µM)
Escherichia coli [8]
  MIC: 1000 µg/mL (≈ 696 µM)
Hanseniaspora uvarum [9]
  MIC: 25 µg/mL (≈ 17.4 µM)
Stutzerimonas stutzeri
  MIC: > 1000 µg/mL
Bacillus cereus
  MIC: 1000 µg/mL (≈ 696 µM)
[10]
  MIC: 50 µg/mL (≈ 34.8 µM)
Saccharomyces cerevisiae [11]
  MIC: 50 µg/mL (≈ 34.8 µM)
Saccharomyces cerevisiae [12]
  MIC: 50 µg/mL (≈ 34.8 µM)
Saccharomyces cerevisiae [13]
  MIC: 50 µg/mL (≈ 34.8 µM)
Micrococcus luteus
  MIC: > 1000 µg/mL
Bacillus subtilis
  MIC: > 1000 µg/mL
Saccharomycodes ludwigii
  MIC: 50 µg/mL (≈ 34.8 µM)
Lacticaseibacillus casei
  MIC: 1000 µg/mL (≈ 696 µM)
[14]
  MIC: 1000 µg/mL (≈ 696 µM)
Hanseniaspora uvarum [15]
  MIC: 50 µg/mL (≈ 34.8 µM)
Hanseniaspora vineae
  MIC: 25 µg/mL (≈ 17.4 µM)
Saccharomyces cerevisiae [16]
  MIC: 50 µg/mL (≈ 34.8 µM)
Setophoma terrestris
  MIC: 125 µg/mL (≈ 87 µM)
Penicillium expansum
  MIC: 1000 µg/mL (≈ 696 µM)
